Activity calls are given as the source filed them.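 How the source made its calls, unless noted: active means viability at or under a set limit in both replicates, limit being median viability minus 3 SD (cut at about 48% in these data, passing the limit was not always enough); inconclusive means at or under the limit in just one replicate; inactive means at or above the limit in both replicates.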
How the values were obtained:
[1] = SK-BR-3 cell growth inhibitors, pilot screen, 24 h, human (AID 572;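 active means viability at or below 10% of carrier control in both of two separate runs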;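 further: compound exposure lasted between 18 and 24 h rather than exactly 24 h; 100% = carrier-treated control wells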); settings: SK-BR-3 viability, CellTiter-Glo luminescence, at 10 µM, stronger effect = lower value
[2] = HUVEC growth inhibition – cell-based, human, primary screen (AID 575;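 active means viability at or below 30% in both replicate assays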;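 further: 100% = median of untreated cell wells with 0.1% DMSO on each plate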); settings: HUVEC proliferation, CellTiter-Glo luminescence, 72 h; at 10 µM; stronger effect = lower value
Method in brief: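 Test system: HUVEC primary cells. Quantity: 1250 endothelial cells in each well. Dosing: single-point 10 µM, DMSO 0.1% final. Incubation: 72 h treatment at 37 °C. Measured by: CTG luminescence. Control set: DMSO cell controls and MePR drug controls. Plate: collagen-coated 384-well format.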

[3] = growth inhibitors of H69AR lung tumor, primary screen, human, duplicate replicates (AID 580); settings: H69AR lung tumor cells viability, ATP luminescence, 72 h; at 10 µM; stronger effect = lower value;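 further: 100% = mean luminescence of untreated wells and 0% = no signal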
[4] = reversal of MRP1-mediated doxorubicin resistance, pilot screen, H69AR cells, doxorubicin co-treatment (AID 601;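 active means viability loss from added drug above about 55%, and viability with drug at most 40%, in both replicates, limit read from the data, passing the limit was not always enough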); settings: CellTiter-Glo, 72 h, at 10 µM; for differential viability (reversal): stronger effect = higher value
[5] = 384-well plate pilot, post-Golgi transport modulator project, inhibition of yeast transport mutant growth (AID 636; in the data active means inhibition above about 31%); settings: absorbance 615 nm, about 18 h, stronger effect = higher value
[6] = growth suppression of yeast trafficking mutant, preliminary HTS, modulators of trafficking downstream of Golgi apparatus project, 1536-format plate, OD 615 nm (AID 637; in the data active means inhibition above about 30%); settings: yeast transport mutant growth, absorbance 615 nm, 18 h; stronger effect = higher value
[7] = H69AR cells + 2 uM doxorubicin, measured here: viability with 2 uM doxorubicin, stronger effect = lower value
[8] = H69AR cells, compound alone cytotoxicity

SMILES	viability [1]	viability [2]	viability [3]	differential viability (reversal) ([4]; H69AR cells + 2 uM doxorubicin)	viability [4, 7] [%]	viability [4, 8] [%]	inhibition [5]	inhibition [6]
O=C(CN1CCSCC1)N1CCc2[nH]c3ccc(Br)cc3c2C1	84% (inactive)	69.7% (inactive)	88.6% (inactive)	7.04% (inactive)	81.5	88.6	-4.93% (inactive)	2.18% (inactive)
O=C(Nc1sccc1C(=O)NCc1ccco1)c1cccnc1	90% (inactive)	96.8% (inactive)	79.6% (inactive)	-4.98% (inactive)	84.5	79.6	-0.55% (inactive)	2.55% (inactive)
CN1CC=C2C(C#N)=C(N)C(C#N)(C#N)C(c3cccc(Cl)c3Cl)C2C1 (configuration not stated)	115% (inactive)	69.7% (inactive)	61.1% (inactive)	1.02% (inactive)	60.1	61.1	-4.67% (inactive)	2.13% (inactive)
CC(C)(Oc1ccc(Cl)cc1)C(=O)NCc1ccncc1	111% (inactive)	105% (inactive)	94.2% (inactive)	5.47% (inactive)	88.7	94.2	-6.89% (inactive)	-12.2% (inactive)
CC(C)CC1NC(=O)N(CC(=O)N2CCN(S(=O)(=O)c3ccc(Cl)cc3)CC2)C1=O (configuration not stated)	97% (inactive)	91.7% (inactive)	96.4% (inactive)	-19.2% (inactive)	116	96.4	0% (inactive)	5.83% (inactive)
COc1ccccc1N1CCN(c2cc(N3CCCC3)nc(C)n2)CC1	75% (inactive)	91.8% (inactive)	87.8% (inactive)	-3.8% (inactive)	91.6	87.8	-2.6% (inactive)	-2% (inactive)
CCN(CC)CCCNC1CCS(=O)(=O)C1 (configuration not stated)	126% (inactive)	83% (inactive)	87.9% (inactive)	4.3% (inactive)	83.6	87.9	-3.42% (inactive)	-4.52% (inactive)
Cc1noc(NS(=O)(=O)c2ccc(N)cc2)c1C	97% (inactive)	91% (inactive)	105% (inactive)	15.7% (inactive)	89.1	105	2.34% (inactive)	-1.5% (inactive)
COCCOC(=O)C1=C(C)NC(C)=C(C(=O)OC(C)C)C1c1cccc([N+](=O)[O-])c1 (configuration not stated)	89% (inactive)	65.2% (inactive)	77.4% (inactive)	-19% (inactive)	96.4	77.4	1.56% (inactive)	16.2% (inactive)

Reference: PubChem BioAssay
